Compounds with a hit are over-represented: about 2.4% of the library has one in this group of screens.
Rin1 Abl inh: blocks binding of human Rin1 to Abl; AID 588664; TR-FRET Rin1/Abl binding, biochemical; hit rate 0.4% among 360,000; P00519+Q13671; inhibition, % at 7.35 µM; in the data active means inhibition above about 5%, passing the limit was not always enough
Target sequence (P00519 whole entry, looked up): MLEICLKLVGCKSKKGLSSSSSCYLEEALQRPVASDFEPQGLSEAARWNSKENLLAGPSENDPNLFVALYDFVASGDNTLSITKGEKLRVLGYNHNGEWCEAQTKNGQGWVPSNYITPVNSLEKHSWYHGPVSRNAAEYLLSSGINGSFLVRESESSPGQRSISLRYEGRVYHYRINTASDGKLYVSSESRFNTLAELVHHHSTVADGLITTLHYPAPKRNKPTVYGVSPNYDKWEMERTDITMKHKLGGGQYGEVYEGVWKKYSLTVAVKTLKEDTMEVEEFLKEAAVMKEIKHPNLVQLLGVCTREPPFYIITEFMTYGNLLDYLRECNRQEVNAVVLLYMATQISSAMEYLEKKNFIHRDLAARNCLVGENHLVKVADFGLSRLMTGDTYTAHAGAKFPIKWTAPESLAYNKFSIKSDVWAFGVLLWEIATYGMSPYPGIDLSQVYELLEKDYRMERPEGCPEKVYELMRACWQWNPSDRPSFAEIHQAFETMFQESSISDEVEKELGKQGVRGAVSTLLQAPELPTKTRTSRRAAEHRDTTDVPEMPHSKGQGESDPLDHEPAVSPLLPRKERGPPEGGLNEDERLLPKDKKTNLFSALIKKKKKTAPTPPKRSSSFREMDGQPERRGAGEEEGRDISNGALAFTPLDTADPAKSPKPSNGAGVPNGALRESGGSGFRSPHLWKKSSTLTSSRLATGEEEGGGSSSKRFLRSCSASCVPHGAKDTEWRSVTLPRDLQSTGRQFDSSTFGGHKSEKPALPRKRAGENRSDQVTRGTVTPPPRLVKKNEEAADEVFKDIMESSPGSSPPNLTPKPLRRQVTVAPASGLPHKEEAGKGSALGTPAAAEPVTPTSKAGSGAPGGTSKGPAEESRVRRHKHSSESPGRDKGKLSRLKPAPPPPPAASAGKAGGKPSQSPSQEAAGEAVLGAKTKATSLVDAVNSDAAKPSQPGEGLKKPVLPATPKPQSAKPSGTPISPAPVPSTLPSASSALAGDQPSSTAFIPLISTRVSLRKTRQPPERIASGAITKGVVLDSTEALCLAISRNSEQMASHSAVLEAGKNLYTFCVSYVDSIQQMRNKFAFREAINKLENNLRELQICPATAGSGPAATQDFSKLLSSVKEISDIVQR
Target sequence (Q13671 whole entry, looked up): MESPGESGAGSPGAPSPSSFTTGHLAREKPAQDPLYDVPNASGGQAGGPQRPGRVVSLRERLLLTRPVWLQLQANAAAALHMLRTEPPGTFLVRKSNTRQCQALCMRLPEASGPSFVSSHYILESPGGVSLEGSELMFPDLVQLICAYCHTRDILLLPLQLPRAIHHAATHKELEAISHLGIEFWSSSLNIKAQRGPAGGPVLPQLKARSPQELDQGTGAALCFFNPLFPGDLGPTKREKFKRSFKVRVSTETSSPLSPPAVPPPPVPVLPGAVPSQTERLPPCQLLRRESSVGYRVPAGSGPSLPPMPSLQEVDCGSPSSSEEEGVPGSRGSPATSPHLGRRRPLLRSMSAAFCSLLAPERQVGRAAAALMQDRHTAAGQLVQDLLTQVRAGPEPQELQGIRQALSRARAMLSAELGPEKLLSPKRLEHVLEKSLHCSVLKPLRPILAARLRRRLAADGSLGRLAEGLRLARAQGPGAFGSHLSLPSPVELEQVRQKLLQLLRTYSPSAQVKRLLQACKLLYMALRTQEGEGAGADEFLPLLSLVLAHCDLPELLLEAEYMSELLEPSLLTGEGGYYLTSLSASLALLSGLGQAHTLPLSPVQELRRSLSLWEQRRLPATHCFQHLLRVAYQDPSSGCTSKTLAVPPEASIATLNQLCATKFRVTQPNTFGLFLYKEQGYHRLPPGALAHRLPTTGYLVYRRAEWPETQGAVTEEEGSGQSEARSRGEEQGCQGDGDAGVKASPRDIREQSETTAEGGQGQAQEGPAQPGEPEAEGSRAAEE
HNF4A DNA FP: change in binding of human HNF4 alpha to DNA; activity change, % at 10 µM; hit rate 0.3% among 360,000; HNF4a-FITC DNA binding, fluorescence polarization, 1 h; in the data active means activity change above about 30%, passing the limit was not always enough
CSN inh: blocks human CSN-mediated cullin deneddylation; Q92905; Purified CSN, SCF-Nedd8-OG deneddylation, fluorescence polarization; inhibition, % at 12.5 µM; hit rate 0.38% among 360,000; AID 651999;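 active means pattern-corrected inhibition above about 35%, with an unprinted fluorescence ratio check between 0.5 and 1.5, limit read from the data, passing the limit was not always enough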;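 further: 0% = enzyme with substrate and 100% = substrate without enzyme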
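test system = HEK293T-derived human Csn5 enzyme | amount = 0.24 nM Csn5 enzyme, final concentration | medium = Tris/NaCl/DTT buffer, pH 7.5 | schedule = 90 min reaction at room temperature | signal = FP | evaluation = inhibition of Csn5 cleavage, % | compound dosing = single dose of 12.5 µM compound with 0.25% DMSO | probe or stimulus = 10 nM SCFSkp2-Nedd8OG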
Neddylation inh: cullin neddylation inhibition; hit rate 0.58% among 360,000; TR-FRET cullin neddylation, biochemical; P61081+Q13564; inhibition, % at 25 µM; in the data active means inhibition above about 36%
Rpn11 inh: Rpn11 (human) deubiquitinase inhibition. human 26S proteasome, Ub4-pepOG fluorescence polarization; 20S core pre-blocked with epoxomicin. hit rate 0.59% among 360,000. AID 588493. O00487. inhibition, % at 20 µM;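 active means inhibition at 20 µM, scaled to each plate's controls, above about 33%, limit read from the data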
TPT1 inhibitor: inhibitors of Candida albicans tRNA 2'-phosphotransferase TPT1; recombinant caTPT1, FP RNA substrate dephosphorylation; hit rate 0.81% among 300,000; AID 1962; inhibition, % at 5 µM;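 active means inhibition above the mean of all tested compounds plus 3 SD, set per screening campaign, cut at about 24% in these data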;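 further: plate controls were DMSO alone for no effect and ferristatin control at 100 nM for full effect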
Rin1 Abl conf: confirmation of inhibitors of human Rin1-Abl interaction; shares compounds with Rin1 Abl inh; TR-FRET Rin1-Abl binding, purified proteins; inhibition, % at 7.35 µM; hit rate 49% among 1,300; AID 602124
GFP quench: GFP fluorescence interference artifact; inhibitors/quenchers counterscreen; hit rate 8.5% among 1,300; inhibition, % at 6.75 µM; shares compounds with Rin1 Abl inh; AID 602125;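 further: ABL1-eGFP fusion protein alone without its partner RIN1-SBP; 0% = protein with vehicle and 100% = wells lacking protein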
GFP quench DR: GFP fluorescence interference dose response. shares compounds with Rin1 Abl inh. 230 tested, under 10 active. GFP fluorescence interference/quenching counterscreen. IC50, µM. AID 602182; call rule not given here;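 further: ABL1-eGFP fusion protein alone without its RIN1 binding partner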
* marks the source's active call; other numbers are inactive results; nt = not tested or not shown. Unless noted, no stated cut-off is given here; in the data, active means inhibition above about 6.5%; inactive means the rest.

SMILES	Rin1 Abl inh	HNF4A DNA FP	CSN inh	Neddylation inh	Rpn11 inh	TPT1 inhibitor	Rin1 Abl conf	GFP quench	others
O=c1[nH]c(Nc2ccccc2)cc2ccccc12	5.6*	-0.9	23.9	-18.2	-13.5	21.3	1.9	-2.4
O=C(Nc1ccc(C(F)(F)F)cc1)c1cnc(N2CCN(c3ccccn3)CC2)c2ccccc12	2.0	0.9	-2.7	-56.7	2.7	-4.2	nt	nt
CC1(C)Cc2ccccc2C(CSc2ccccc2C(=O)O)=N1	-1.9	-4.0	-1.0	-4.0	-3.4	3.1	nt	nt
N#CC12CCCCC1CC1CCCCC1(C#N)N2Cc1cccnc1 (stereo not drawn)	52.8*	3.4	-0.6	5.0	-3.1	4.2	92.0*	-0.6	GFP quench DR=>67.5
Cc1[nH]n(-c2ccccc2)c(=O)c1C(C[N+](=O)[O-])c1ccc(Br)cc1 (stereo not drawn)	34.2*	1.8	-0.8	-4.3	14.1	-3.8	-0.4	-0.1
O=C(CN1CCC(C(=O)c2ccc3c(c2)OCCO3)CC1)Nc1ccccc1C(F)(F)F	3.5	-0.8	1.2	-2.9	7.0	-2.1	nt	nt
Cc1cc(C)c(S(=O)(=O)N2CCCC(C(=O)N3CCOCC3)C2)c(C)c1 (stereo not drawn)	10.7*	0.9	2.5	2.1	-4.1	-1.0	8.9*	-0.9
Cc1ccccc1OCC(=O)Nc1ccccc1-c1ccccc1	7.0*	-0.7	-0.2	2.6	-3.4	0.1	0.6	-1.1
COc1ccc(NC(=O)CN2CCC(C(=O)c3ccc(F)cc3)CC2)c(OC)c1	-1.3	-3.9	-3.0	-2.6	0.3	-0.6	nt	nt
CC1(Cc2ccc(OC(F)(F)F)cc2)C(=O)Nc2ccc(OC(F)(F)F)cc21 (stereo not drawn)	7.4*	1.8	1.8	-4.0	-3.0	nt	-1.7	-1.2
CCOC(=O)c1c(S(=O)(=O)Nc2ccccn2)c(C)n(C)c1C	2.5	-0.3	-2.5	0.1	-2.5	-1.4	nt	nt
CN(C)c1cccc(C(=O)OCC(=O)Nc2ccccc2Cl)c1	0.8	-0.1	3.3	nt	-8.1	7.8	nt	nt
O=C(CCCOc1ccccc1)NN1C(=O)NC2(CCCCC2)C1=O	1.1	-4.3	-5.2	4.2	1.3	-0.7	nt	nt
COc1ccc(/C=C/C(=O)NCc2cccnc2)cc1	-4.4	4.5	-5.5	-5.7	-3.9	0.0	nt	nt
COc1ccc(CC(N)c2csc(NC(=O)NCCc3ccccc3)n2)cc1 (stereo not drawn)	10.0*	-1.1	2.9	0.2	-0.9	nt	6.8*	1.4
CCc1ccccc1N(C(=O)c1snc(C(N)=O)c1N)C(C(=O)NCC1CCCO1)c1ccc(OC)c(OC)c1 (stereo not drawn)	2.8	1.8	-1.4	nt	5.4	nt	nt	nt
Cc1ccc(C(=O)Nc2nc(-c3ccccn3)cs2)o1	-2.3	-1.4	4.2	3.6	16.0	0.4	nt	nt
O=C(Nc1cccc(NC(=O)c2cccnc2)c1)c1cccnc1	8.6*	0.0	0.2	0.7	-4.6	-3.9	-1.8	0.2
COC(=O)C(NC(C)=O)(Nc1ccc(C)cn1)C(F)(F)F (stereo not drawn)	0.4	-2.3	4.5	12.3	-2.8	-2.1	nt	nt
COc1ccc(C)cc1N=Nc1ccc(O)c2ncccc12	9.0*	-2.6	-3.5	-67.2	25.8	nt	10.5*	7.0*
C#CCOCCOCCOCCNc1nc(N2CCN(C(=O)CCCCCCCCCCNC(=O)Cn3cc(C[C@@H](C)O)nn3)CC2)nc(N2CCN(C(=O)CCCCCCCCCCNC(=O)[C@@H]([C@H](C)O)n3cc(C)nn3)CC2)n1	5.5	-5.2	-6.9	-29.1	0.8	-2.5	nt	nt
CCCCNc1c(-c2cccc(OC)c2)nc2nc(C)cc(C)n12	nt	2.1	0.2	13.2	nt	nt	nt	nt
c1ccc2cc(CCO[C@H]3CCCCO3)ncc2c1	1.6	-2.9	5.1	-2.3	-1.9	nt	nt	nt
O=C(CC1SCCNC1=O)Nc1cccc(Cl)c1 (stereo not drawn)	9.6*	3.4	3.0	11.7	-2.5	0.4	18.7*	0.5	GFP quench DR=>67.5
Cc1cccc(C)c1NC(=O)CCCCCC1NC(=O)NC1C (stereo not drawn)	82.4*	-0.8	1.2	1.6	-0.3	-0.5	91.0*	-0.3	GFP quench DR=>67.5
SMILES	Rin1 Abl inh	HNF4A DNA FP	CSN inh	Neddylation inh	Rpn11 inh	TPT1 inhibitor	Rin1 Abl conf	GFP quench	others
CSc1ncc(C(=O)Nc2cccnc2)c(C(F)(F)F)n1	-1.9	246.1	0.3	5.0	0.1	nt	nt	nt
CCNc1cc2c(cc1O)CCC1C2CCC2(C)C(O)CCC12 (stereo not drawn)	12.5*	0.2	0.1	-1.6	0.7	nt	-3.2	0.6
FC(F)(F)c1cnc(NNC(=S)Nc2ccccc2Cl)c(Cl)c1	5.7*	0.7	-1.5	-4.8	-6.0	1.9	-0.9	-0.2
O=C(/C=C/c1cn(-c2ccccc2)nc1-c1cccnc1)N1CCCCC1	-1.2	-1.7	-3.0	-4.9	-1.8	-0.8	nt	nt
O=C(NCc1ccccc1)c1ccccc1Br	7.8*	-0.1	0.2	-9.6	-1.4	-2.8	-2.7	-1.4
Cc1[nH]n(-c2ccccc2)c(=O)c1C(c1cccc([N+](=O)[O-])c1)c1c(C)[nH]n(-c2ccccc2)c1=O	9.1*	-2.4	0.7	-13.1	-5.2	1.7	0.0	-1.0
COc1ccc(/C=C/C(=O)OCC(=O)Nc2ccc3c(c2)OCO3)cc1	-3.1	11.0	-0.8	17.0	-1.7	nt	nt	nt
CCOC(=O)c1ccc(CC(=O)c2ccc(O)c(O)c2O)o1	13.5*	-5.6	16.0	-6.1	-9.1	nt	7.3*	16.1*
Cc1ccc(-n2c(SCC(=O)NCc3ccco3)nnc2-c2cccnc2)cc1	7.4*	1.4	-6.3	3.6	-3.7	4.7	8.4*	-3.9
C[C@@H]1CN([C@H](C)CO)C(=O)Cc2cc(NS(=O)(=O)c3cn(C)cn3)ccc2O[C@H]1CN(C)S(=O)(=O)c1ccc(Cl)cc1	-3.2	5.3	-7.4	4.0	9.6	nt	nt	nt
CCN1C(=O)/C(=C/c2ccc(OCc3ccc(C(=O)O)cc3)c(Cl)c2)NC1=S	0.3	2.3	2.0	-12.6	7.2	-1.2	nt	nt
N#CCCOC1(C#CCN2CCCC2)CCCCC1	-0.9	0.0	-1.9	-7.5	3.4	-3.9	nt	nt
CCCCn1c(N)c(N(CCC(C)C)C(=O)C2CCN(C(=O)c3ccccc3C)CC2)c(=O)[nH]c1=O	8.4*	-2.4	1.6	4.3	-2.0	-1.8	-2.5	-0.1
COCCNC(=O)c1cc2c3ccccc3n(C)c2s1	31.2*	1.2	6.3	25.9	-2.3	0.0	22.1*	-1.2	GFP quench DR=>67.5
O=C(C1CCN(c2nnc(N3CCCC3=O)s2)CC1)N1CCN(Cc2ccc3c(c2)OCO3)CC1	10.2*	-4.1	3.6	0.2	3.4	nt	4.7	-0.6

Compound activity as filed in PubChem.
